Reference: ChEMBL document CHEMBL5257021 (J Med Chem, 2016)
Active and inactive are the calls of the source. The rule behind the calls is not given here.

Tests used:
[1] = tested on: MDA-MB-231; assay: Cytotoxicity against human MDA-MB-231 cells expressing Y1R assessed as reduction in cell viability treated for 8 hrs followed by culturing in proliferation medium for 72 hrs by resazurin assay
[2] = tested on: T47D; assay: Cytotoxicity against human T47D cells expressing Y1R assessed as reduction in cell viability at 5 uM treated for 8 hrs followed by culturing in proliferation medium for 72 hrs in presence of 10 equiv hY1R agonist, [F7,P34]-NPY by resazurin assay; format: functional, cell-based; conditions: time 80.0 hrs
Outline: (§1)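 Breast cancer cells were exposed for 8 h at 37 °C in FCS-free medium to toxic agent together with 10 equiv of hY1R agonist [F7,P34]-NPY. Cells were then washed twice and grown 72 h in culture medium. Viability was read by resazurin (10% v/v, 2 h, ex 550/em 595 nm). Medium-treated cells with or without agonist were set at 100% and ethanol-treated cells at 0%. Triplicate, ≥2 independent experiments.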

[3] = tested on: MDA-MB-468; assay: Cytotoxicity against human MDA-MB-468 cells expressing Y1R assessed as reduction in cell viability at 10 uM treated for 8 hrs followed by culturing in proliferation medium for 72 hrs in presence of 10 equiv hY1R agonist, [F7,P34]-NPY by resazurin assay; format: functional, cell-based; conditions: time 80.0 hrs
Outline: as §1, with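 “medium.” for “medium. Viability was read by resazurin (10% v/v, 2 h, ex 550/em 595 nm).”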

[4] = tested on: T47D (Homo sapiens); assay: Cytotoxicity against human T47D cells expressing Y1R assessed as reduction in cell viability treated for 8 hrs followed by culturing in proliferation medium for 72 hrs by resazurin assay
[5] = tested on: T-47D (Homo sapiens); assay: as above
[6] = Cytotoxicity against human HEK293 cells assessed as cell viability at >= 1 uM treated for 8 hrs followed by culturing in proliferation medium for 72 hrs by resazurin assay; format: toxicity, cell-based; conditions: read-out: Activity
Outline: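 Seeding was 6000/well for MDA-MB-231, 10000 for T-47D, and 8000 for MDA-MB-468 and HEK293. After 24 h, cells got compound at 50 to 0.01 μM in FCS-free medium for 8 h at 37 °C, were washed twice, then kept 72 h in culture medium. Resazurin 10% (v/v) was added for 2 h at 37 °C and resorufin fluorescence read (ex 550/em 595 nm). Medium-only cells were set at 100% and 70% ethanol-treated cells at 0%.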

[7] = tested on: MDA-MB-468; assay: Cytotoxicity against human MDA-MB-468 cells expressing Y1R assessed as reduction in cell viability treated for 8 hrs followed by culturing in proliferation medium for 72 hrs by resazurin assay; format: functional, cell-based
[8] = tested on: MDA-MB-231; assay: Cytotoxicity against human MDA-MB-231 cells expressing Y1R assessed as reduction in cell viability at 25 uM treated for 8 hrs followed by culturing in proliferation medium for 72 hrs in presence of 10 equiv hY1R agonist, [F7,P34]-NPY by resazurin assay; format: functional, cell-based; conditions: time 80.0 hrs
Outline: as §1, with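 “medium.” for “medium. Viability was read by resazurin (10% v/v, 2 h, ex 550/em 595 nm).”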

In the case of `CN(Cc1cnc2nc(N)nc(N)c2n1)c1ccc(C(=O)N[C@@H](CCC(=O)O)C(=O)O)cc1` [METHOTREXATE], the IC50 ([1]; read-out: IC50) is reported as 15000 nM, the IC50 ([1]; read-out: pIC50 (converted)) is reported as 15800 nM and the Activity [2] is reported as “Active”. The Activity [3] was “Active”, the IC50 [4] was 500 nM and the IC50 [5] was 501 nM. For the same molecule, the viability at 80 h, 1 µM [6] was 65%, the IC50 ([7]; read-out: IC50) was 200 nM and the IC50 ([7]; read-out: pIC50 (converted)) was 200 nM. For the same molecule, the Activity [8] was “Active”.
